# Screening data (PubChem)
# SENP8 block-1: blocks the human protease SENP8. 330,000 tested, 1.2% active. inhibition, % at 10 µM. Q96LD8. purified SENP8, Z-RLRGG-aminoluciferin cleavage, luminescence; in the data active = inhibition above about 50%
# Target sequence (Q96LD8 whole entry, looked up): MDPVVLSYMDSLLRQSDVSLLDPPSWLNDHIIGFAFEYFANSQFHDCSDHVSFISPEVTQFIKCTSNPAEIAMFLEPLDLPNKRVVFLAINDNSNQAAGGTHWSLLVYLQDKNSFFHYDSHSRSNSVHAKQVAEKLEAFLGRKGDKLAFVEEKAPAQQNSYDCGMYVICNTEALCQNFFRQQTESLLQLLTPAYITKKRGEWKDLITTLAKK
# SENP7 inh: SENP7 protease inhibition. Q9BQF6. inhibition, % at 5 µM. recombinant SENP7, Z-RLRGG-aminoluciferin luminescence, 40 min. 330,000 tested, 1.5% active;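 active = inhibition above about 50% at the single test dose, limit read from the data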
# SENP1 FRET inh: SENP1 (human) catalytic domain inhibition; recombinant SENP1 catalytic domain, CyPet-SUMO1-YPet FRET cleavage; inhibition, % at 10 µM; 360,000 tested, 0.21% active; AID 624204;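 active = inhibition at least 30% at 10 µM, raw YFP signal under a set limit, fluorescence ratio 0.5 to 1.5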
#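 system = hSENP1 catalytic domain, recombinant | reagent = SFCypet-SUMO1-SFYpet substrate at 25 nM | doses = one dose per compound, 10 µM, 0.5% DMSO | incubation = enzyme reaction for 50 min at room temperature, dark | measured by = FRET, CFP and YFP emission | controls = no-enzyme low, enzyme-DMSO high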
# Platelet DG rel: platelet dense granule release activity | inhibition, %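 (compounds screened at 7.5 µM in platelet-rich plasma)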 | 300,000 tested, 0.22% active | human platelet-rich plasma, SFLLRN dense granule ATP release, luminescence;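 active = mean replicate score, as percent of positive control, at or above 50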
# SENP6 inh: SENP6 protease inhibition; Q9GZR1; Recombinant SENP6 catalytic domain, aminoluciferin luminescence; inhibition, % at 10 µM; 330,000 tested, 1.8% active;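 active = inhibition above about 50% at the single tested dose, limit read from the data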
# SENP8 block-2: blocks human SENP8 cleavage of Nedd8 substrate; recombinant SENP8, Nedd8 substrate fluorescence; inhibition, % at 20 µM; 360,000 tested, 0.64% active; in the data active = inhibition mostly above about 40%, no sharp cut-off; inactive = mostly below about 27%
# SENP8 conf: confirmation of human SENP8 protease inhibitors | inhibition, % at 12.5 µM | 6,200 tested, 40% active | shares compounds with SENP7 inh | Recombinant SENP8, Z-RLRGG-aminoluciferin luminescence, 60 min;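 active = mean inhibition across replicates above about 50%, limit read from the data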
# SENP6 confirm: confirmation of human SENP6 protease inhibitors | shares compounds with SENP7 inh | recombinant SENP6, Z-RLRGG-aminoluciferin luminescence | inhibition, % at 12.5 µM | 6,200 tested, 58% active
# SENP7 conf: human SENP7 inhibition, confirmed; shares compounds with SENP7 inh; recombinant SENP7, Z-RLRGG-aminoluciferin luminescence, 40 min; inhibition, % at 12.5 µM; 6,200 tested, 69% active
# Casp3 SENP sel: inhibits human caspase-3 in SENP selectivity test. shares compounds with SENP7 inh. purified caspase-3, Z-DEVD-aminoluciferin luminescence, 60 min. inhibition, % at 12.5 µM. 6,200 tested, 60% active. AID 488918;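 active = mean inhibition above about 50%, limit read from the data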
# Target sequence (P42574 28-227 limits assumed): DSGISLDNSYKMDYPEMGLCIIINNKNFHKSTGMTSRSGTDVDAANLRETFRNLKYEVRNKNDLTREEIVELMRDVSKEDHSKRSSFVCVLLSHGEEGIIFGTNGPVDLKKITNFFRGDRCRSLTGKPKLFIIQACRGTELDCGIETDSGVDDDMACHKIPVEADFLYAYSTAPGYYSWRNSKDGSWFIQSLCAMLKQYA
# SENP luc ctr: luminescence interference (SENP counter-screen); shares compounds with SENP7 inh; Pre-incubated SENP8/Z-RLRGG-aminoluciferin, luciferase luminescence interference; inhibition, % at 12.5 µM; 6,200 tested, 39% active; AID 488919;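 active = mean inhibition above about 50% when retested at one dose, limit read from the data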
# Hits are given with their value; – = inactive; · = no result shown. In the library only some 2.6% were active in any assay of this set; here they are far more common.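 The calls were made as follows, unless noted: active = mean inhibition above about 50% in the one-dose retest (limit read from the data); inactive = the rest.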
SMILES,SENP8 block-1,SENP7 inh,SENP1 FRET inh,Platelet DG rel,SENP6 inh,SENP8 block-2,SENP8 conf,SENP6 confirm,SENP7 conf,Casp3 SENP sel,SENP luc ctr
CS(=O)(=O)c1ccc(-c2cn3cc(C(=O)O)ccc3n2)cc1,55,58,–,–,60,–,–,66,86,–,56
Cc1ccc(NC2=CC(=O)C(=O)c3ccccc32)c(C)c1,–,–,–,·,51,–,–,–,–,–,–
Cc1ccc(Nc2cc(=O)oc3ccccc23)c(C)c1,–,–,–,–,–,–,·,·,·,·,·
Clc1ccc(-c2nsc(N3CCOCC3)n2)c(Cl)c1,65,68,–,–,77,–,66,64,89,72,–
O=C(/C=C/c1ccc2c(c1)OCO2)Nc1nncs1,–,83.8,–,–,59.7,–,·,·,·,·,·
CCOc1ccc2oc(C(=O)Nc3ccc(C)cn3)c(C)c2c1,·,·,–,·,·,–,·,·,·,·,·
Clc1ccc2nc3c4ccccc4cnn3c2c1,95,98,–,–,99,–,94,94,101,92,–
Cc1ccc(S(=O)(=O)N2[C@H](CC(=O)Oc3ccccc3)OC[C@@H]2C(C)C)cc1,·,·,–,·,·,–,·,·,·,·,·
Cc1cc(C)c(NC(=O)COC(=O)c2ccc([N+](=O)[O-])s2)c(C)c1,–,–,–,–,–,–,·,·,·,·,·
O=C(CCc1ccncc1)NC1CCCc2c1cnn2-c1ccc(F)cc1F (centres undefined),–,–,–,–,–,–,·,·,·,·,·
CC(=O)Oc1ccc(C(=O)NCCc2ccccc2)cc1,–,–,–,–,–,–,·,·,·,·,·
Cc1cc(/C=C2\Cc3ccccc3C2=O)c(C)n1-c1ccccc1,64.9,–,–,–,–,–,–,90.9,96.7,68.0,–
CC(NC(=O)Cc1ccccc1)c1ccccc1 (centres undefined),–,–,–,–,–,–,·,·,·,·,·
COCCCN1C(=O)C(=O)/C(=C(/O)c2ccc(S(=O)(=O)N3CCOCC3)cc2)C1c1ccc(C(C)C)cc1 (centres undefined),–,–,–,–,–,–,·,·,·,·,·
COc1cc(C)ccc1S(=O)(=O)NC(=O)C1(C)CCN1C(=O)C1(c2ccc(Cl)cc2)CCC1 (centres undefined),·,·,–,·,·,–,·,·,·,·,·
O=[N+]([O-])c1ccccc1CSc1nc2ccccc2o1,–,–,–,–,55,–,–,–,–,–,–
CC(=O)N(C)c1ccc(N=Nc2c(C)[nH]n(C(N)=S)c2=O)cc1,78,85,–,–,78,–,86,87,98,96,90
O=C(Nc1ccc(C(=O)N2CCCCC2)cc1)C1=CSCCO1,68,81,–,–,79,–,78,74,91,91,77
CCOc1cccc(C(=O)Nc2ccc3ccccc3c2)c1,88.4,92.2,–,–,92.9,–,–,65.7,98.9,–,–
Cc1nc(Cl)cc(N/N=C/c2ccc(O)cc2)n1,89,91,–,–,87,–,90,90,99,90,87
COc1ccc(CCC(=O)OCC(=O)N2CCN(S(=O)(=O)c3ccc(C)cc3C)CC2)cc1,–,–,–,·,–,–,·,·,·,·,·
CCC(Sc1nc2ccncc2[nH]1)C(=O)Nc1cc(Cl)ccc1C (centres undefined),–,–,–,–,–,–,·,·,·,·,·
Cc1ccc(NC(=O)Nc2ccc3c(c2)OCO3)cc1F,–,–,–,–,–,–,·,·,·,·,·
Nc1ccc2nc(-c3ccc(Cl)cc3)[nH]c2c1,66,63,–,–,75,–,80,81,54,–,81
